Assay results pooled from the literature.
Target: Serine/threonine-protein kinase 3 (STK3, Homo sapiens, UniProt Q13188)
Residues used in one study (Q13188 1-491): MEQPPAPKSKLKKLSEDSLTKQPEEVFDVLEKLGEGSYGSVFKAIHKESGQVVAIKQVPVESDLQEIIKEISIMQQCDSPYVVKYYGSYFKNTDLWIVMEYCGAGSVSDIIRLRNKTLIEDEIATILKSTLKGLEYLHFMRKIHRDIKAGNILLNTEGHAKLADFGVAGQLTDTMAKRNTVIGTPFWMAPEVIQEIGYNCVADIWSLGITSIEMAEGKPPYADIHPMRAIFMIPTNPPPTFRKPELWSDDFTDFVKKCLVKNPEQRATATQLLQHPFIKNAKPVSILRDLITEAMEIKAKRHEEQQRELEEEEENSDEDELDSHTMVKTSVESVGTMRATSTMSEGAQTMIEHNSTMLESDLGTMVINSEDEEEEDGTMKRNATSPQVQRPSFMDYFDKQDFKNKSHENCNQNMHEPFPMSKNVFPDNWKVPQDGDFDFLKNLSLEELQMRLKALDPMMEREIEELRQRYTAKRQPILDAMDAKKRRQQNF

Compound	assay	setting	remaining binding [%]
CN([C@@H]1CCc2c(CC(=O)O)c3cc(S(C)(=O)=O)ccc3n2C1)S(=O)(=O)c1ccc(F)cc1	cell-free assay, competition with immobilised ligand	1 µM	98
COc1cnc(Nc2cccc(S(N)(=O)=O)c2)nc1N1CCN(c2ccccc2)CC1	binding, competition with immobilised ligand	1 µM	95
C[C@@H]1CCN(c2nccc(-c3cnn4ncccc34)n2)C1	binding	1 µM	100
C[C@H](c1ccc(F)cc1)N(Cc1cccc(C(=O)O)c1)C(=O)c1cnc2ccccc2c1	cell-free assay, competition with immobilised ligand	1 µM	100
O=C(c1ccc(Nc2ncc(Cl)c(-c3cc4ccccc4s3)n2)cc1)N1CCC(N2CCCC2)CC1	binding, competition with immobilised ligand	1 µM	65
O=C(Nc1c[nH]nc1C(=O)NC1CCNCC1)c1cc(F)cc(F)c1	binding, competition with immobilised ligand	1 µM	100
Cc1c(NC(=O)c2cc(C(N)=O)nc3cc(F)ccc23)c(C(F)(F)F)nn1Cc1ccc(C#N)cc1	cell-free assay, competition with immobilised ligand	1 µM	96
FC(F)(F)Oc1cccc(-c2cnc3ccc(-c4ccncc4)nn23)c1	cell-free assay, competition with immobilised ligand	5 µM	58
Cc1cnn2ncc(-c3ccnc(N(C)C)n3)c2c1	binding	1 µM	100
COc1ccc2c(c1)O[C@@H](c1ccc(OC)c(OC)c1)C[C@H]2NC(=O)C1(c2ccc3c(c2)OC(F)(F)O3)CC1	cell-free assay, competition with immobilised ligand	1 µM	96
C[C@@H](c1ccc(-n2cnc3c(N)ncnc32)cc1)N1CCc2nn(C)c(Cc3ccccc3)c2C1=O	binding, competition with immobilised ligand	0.1 µM	74
CN(C)c1nccc(-c2cnc3ncccn23)n1	binding	1 µM	62
COc1cc(-c2cn(C3CCc4ccccc4N(CC(F)(F)F)C3=O)nn2)ccc1-n1ccc(C)n1 (stereo not shown)	cell-free assay, competition with immobilised ligand	1 µM	84
F[C@@H]1CCN(c2nccc(-c3cnn4ncccc34)n2)C1	binding	1 µM	100
Cc1cc(NC(=O)c2cccc(S(F)(F)(F)(F)F)c2)cc(-n2ccn3nc(-c4cccnc4)cc23)c1	cell-free assay, competition with immobilised ligand	1 µM	100
CC1CCCN1c1nccc(-c2cnn3ncccc23)n1 (stereo not shown)	binding	1 µM	100
O=C(NCCCN1CCOCC1)c1ccc(Nc2ncc(Cl)c(-c3ccc(Cl)s3)n2)cc1	binding, competition with immobilised ligand	1 µM	12
N[C@@H]1CCN(c2nccc(-c3cnn4ncccc34)n2)C1	binding	1 µM	98
O=C(O)c1cc(-c2ccc(C3CCNCC3)cc2)c2ccc(-c3ccc(C(F)(F)F)cc3)cc2c1	cell-free assay, competition with immobilised ligand	1 µM	100
CNC(=O)[C@@H]1CC[C@@H](n2c(-c3ccc4cnccc4c3)nc3ccc(C(=O)NCc4cccc(C(N)=O)c4)cc32)C1	binding, competition with immobilised ligand	1 µM	100
COc1ccnn2ncc(-c3ccnc(N(C)C)n3)c12	binding	1 µM	100
O=C(c1ccc(Nc2nccc(-c3cc4ccccc4s3)n2)cc1)N1CCC(N2CCCC2)CC1	binding, competition with immobilised ligand	1 µM	100
